The record followed here is ChEMBL document CHEMBL1155580, “Chemical constituents of Clausena excavata: isolation and structure elucidation of novel furanone-coumarins with inhibitory effects for tumor-promotion” (J Nat Prod, 2000).

The structures appear in SMILES notation.

What all share (assay type): cell-based
Data set [1] deals with Raji. Briefly: Inhibition of 12-O-tetradecanoylphorbol-13-acetate-induced EBV-early antigen activation in human Raji cells assessed as EA activation at 32 nmol relative to 12-O-tetradecanoylphorbol-13-acetate. The arrangement: scale not given: the % may be the effect or the level left. The settings on record: human gammaherpesvirus 4. The method in brief: (§1)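 Raji cells at 10^6 cells/mL resuspended in RPMI 1640 with 10% FCS, 4 mM n-butyric acid as inducer and 32 pmol TPA (20 ng/mL in DMSO), plus test agent in DMSO (32, 16, 3.2 or 0.32 nmol). Held 37 °C for 48 h. EA-positive cells scored blind, at least 500 cells per assay. Values are % of the TPA positive control (100%), ± s.d.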

Data set [2] concerns Raji. In words: Inhibition of 12-O-tetradecanoylphorbol-13-acetate-induced EBV-early antigen activation in human Raji cells assessed as EA activation at 16 nmol relative to 12-O-tetradecanoylphorbol-13-acetate. The arrangement: scale not given: the % may be the effect or the level left. The settings on record: human gammaherpesvirus 4. The method in brief: as §1
The test system of data set [3] is Raji. In words: Inhibition of 12-O-tetradecanoylphorbol-13-acetate-induced EBV-early antigen activation in human Raji cells assessed as EA activation at 3.2 nmol relative to 12-O-tetradecanoylphorbol-13-acetate. The settings on record: human gammaherpesvirus 4. The arrangement: scale not given: the % may be the effect or the level left. Summed up: as §1
Data set [4] relates to Raji. In words: Inhibition of 12-O-tetradecanoylphorbol-13-acetate-induced EBV-early antigen activation in human Raji cells assessed as EA activation at 0.32 nmol relative to 12-O-tetradecanoylphorbol-13-acetate. The settings on record: human gammaherpesvirus 4. Further details: scale not given: the % may be the effect or the level left. Summed up: as §1
Data set [5] in a line: Cytotoxicity against human Raji cells assessed as cell viability at 32 nmol by trypan blue staining. The settings on record: read-out: Activity. Summed up:
(§2)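 Raji cells grown to 10^6 cells/mL, pelleted and resuspended in RPMI 1640 with 10% FCS, 4 mM n-butyric acid and 32 pmol TPA (20 ng/mL). Test agent added in DMSO at mole ratios to TPA (1000 = 32 nmol, 500 = 16 nmol, 100 = 3.2 nmol, 10 = 0.32 nmol). Incubated 37 °C for 48 h. Viability counted by hemocytometer with Trypan Blue.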

Data set [6] in a line: Cytotoxicity against human Raji cells assessed as cell viability at 16 nmol by trypan blue staining. The following applies: read-out: Activity. The method in brief: as §2
The nature of data set [7]: Cytotoxicity against human Raji cells assessed as cell viability at 3.2 nmol by trypan blue staining. The following applies: read-out: Activity. Summed up:
as §2

A short description of data set [8]: Cytotoxicity against human Raji cells assessed as cell viability at 0.32 nmol by trypan blue staining. The following applies: read-out: Activity. Summed up:
as §2

For `CC1(O)CC(CC(C)(O)C2COc3ccc4ccc(=O)oc4c3O2)OC1=O` (stereo not given) [CLAUSLACTONE B], the Activity with Raji [1] was 17.1%; in the data set with Raji [2], 50.5%; in the data set with Raji [3] it was 82.7%; in the data set with Raji [4], 100%. For the same compound, in data set [5], the viability at 32 nmol turned out to be 60%. Besides, the viability at 16 nmol in data set [6] was greater than 80%. In data set [7], the viability at 3.2 nmol was greater than 80%. In data set [8], the viability at 0.32 nmol is greater than 80%.
For `C=C1CC(CC(C)(O)C2COc3ccc4ccc(=O)oc4c3O2)OC1=O` (stereo not given) [CLAUSLACTONE A], the Activity in the data set on Raji [1] was determined as 26.4%; with Raji [2], 59.2%; in the data set with Raji [3] it was 85.2%; with Raji [4] it was 100%. Further, the viability at 32 nmol in data set [5] came to 60%. Moreover, the viability at 16 nmol in data set [6] was greater than 80%. Further, the viability at 3.2 nmol in data set [7] is greater than 80%. For the same compound, in data set [8], the viability at 0.32 nmol is greater than 80%.
Regarding `COc1ccc2ccc(=O)oc2c1` [HERNIARIN], the Activity in the data set with Raji [1] turned out to be 0%; in the data set with Raji [2], 71.7%; with Raji [3], 100%; in the data set on Raji [4], 100%. For the same compound, the viability at 32 nmol in data set [5] came to 30%. For the same compound, the viability at 16 nmol in data set [6] worked out at 60%. Moreover, the viability at 3.2 nmol in data set [7] is greater than 80%. In addition, in data set [8], the viability at 0.32 nmol is greater than 80%.
Take `CC(O)(CC1CC(O)(CO)C(=O)O1)C1COc2ccc3ccc(=O)oc3c2O1` (stereo not given) [CLAUSLACTONE C]: the Activity in the data set on Raji [1] is 10.3%; in the data set on Raji [2] it was 46.9%; in the data set with Raji [3] it was 80.1%; in the data set with Raji [4], 95.3%. For the same compound, the viability at 32 nmol in data set [5] is 60%. Also, the viability at 16 nmol in data set [6] is greater than 80%. Besides, the viability at 3.2 nmol in data set [7] is greater than 80%. Besides, the viability at 0.32 nmol in data set [8] is greater than 80%.
Take `CC1(O)CC(CC2(C)OC2COc2ccc3ccc(=O)oc3c2)OC1=O` (stereo not given) [CLAUSLACTONE H]: the Activity worked out at 25.1% with Raji [1], 60.4% with Raji [2], 88.4% in the data set on Raji [3] and 100% with Raji [4]. For the same compound, the viability at 32 nmol in data set [5] was found to be 60%. In addition, the viability at 16 nmol in data set [6] was greater than 80%. The viability at 3.2 nmol in data set [7] was greater than 80%. Further, the viability at 0.32 nmol in data set [8] is greater than 80%.
As for `CC1(CC2C=C(CO)C(=O)O2)OC1COc1ccc2ccc(=O)oc2c1` (stereo not given) [CLAUSLACTONE J], the Activity stood at 27.4% with Raji [1], 65.8% in the data set with Raji [2], 85.2% in the data set on Raji [3] and 100% in the data set with Raji [4]. Moreover, in data set [5], the viability at 32 nmol turned out to be 60%. Also, the viability at 16 nmol in data set [6] was greater than 80%. In addition, the viability at 3.2 nmol in data set [7] was greater than 80%. Moreover, in data set [8], the viability at 0.32 nmol was greater than 80%.
Regarding `C/C(=C\COc1ccc2ccc(=O)oc2c1)CC1CC(O)(CO)C(=O)O1` (stereo not given) [CLAUSLACTONE I], the Activity with Raji [1] was 20.6%; with Raji [2] it was 54.3%; with Raji [3] it was 82.5%; in the data set with Raji [4], 100%. Further, in data set [5], the viability at 32 nmol amounted to 60%. Moreover, in data set [6], the viability at 16 nmol is greater than 80%. For the same compound, the viability at 3.2 nmol in data set [7] is greater than 80%. The viability at 0.32 nmol in data set [8] is greater than 80%.
Turning to `CC(O)(CC1C=C(CO)C(=O)O1)C1COc2ccc3ccc(=O)oc3c2O1` (stereo not given) [CLAUSLACTONE D], the Activity in the data set with Raji [1] is 19.6%; with Raji [2], 52.3%; in the data set on Raji [3], 84.8%; in the data set with Raji [4], 100%. For the same compound, the viability at 32 nmol in data set [5] was determined as 60%. Further, in data set [6], the viability at 16 nmol was greater than 80%. The viability at 3.2 nmol in data set [7] was greater than 80%. Further, in data set [8], the viability at 0.32 nmol is greater than 80%.
As for `C=C1CC(CC2(C)OC2COc2ccc3ccc(=O)oc3c2)OC1=O` (stereo not given) [CLAUSLACTONE F], the Activity in the data set on Raji [1] worked out at 29.3%; with Raji [2] it was 62.7%; in the data set on Raji [3], 89.6%; in the data set on Raji [4], 100%. In addition, the viability at 32 nmol in data set [5] came out at 60%. In addition, the viability at 16 nmol in data set [6] is greater than 80%. Moreover, the viability at 3.2 nmol in data set [7] is greater than 80%. Besides, the viability at 0.32 nmol in data set [8] was greater than 80%.
For `C=C1CC(C/C(C)=C/COc2ccc3ccc(=O)oc3c2O)OC1=O` (stereo not given) [CLAUSLACTONE E], the Activity in the data set on Raji [1] amounted to 22.4%; in the data set with Raji [2], 58.8%; in the data set with Raji [3], 86.2%; with Raji [4] it was 100%. For the same compound, the viability at 32 nmol in data set [5] was found to be 60%. Besides, the viability at 16 nmol in data set [6] was greater than 80%. Further, in data set [7], the viability at 3.2 nmol is greater than 80%. For the same compound, the viability at 0.32 nmol in data set [8] was greater than 80%.
